Reference: ChEMBL document CHEMBL4330094, “Potent Metabolic Sialylation Inhibitors Based on C-5-Modified Fluorinated Sialic Acids” (J Med Chem, 2019)
The source made the active and inactive calls. The calls are words filed in the database; no cut-off is given here.

Tested on: B16-F10
Test: Effect on total cell surface glycosylation in mouse B16F10 cells assessed as inhibition of biotinylated PHA-L lectin binding at 102.4 uM after 3 days by flow cytometry
Assay type: cell-based
Conditions: b16-f10, 72 h
Outline: (§1)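 B16-F10 cells were exposed 3 days to 102.4 µM compound or DMSO. Staining used biotinylated lectins (AAL 5, PNA 5, GSL-I 1, LCA 1, PHA-L 1, PSA 1, SJA 1, WGA 1 µg/ml) in carbo-free blocking buffer with 1 mM CaCl and 1 mM MgCl for 45-60 min at 4 °C, then streptavidin-PE for 20 min at 4 °C. Flow cytometry read-out was MFI, mean ± SEM from two independent experiments.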

SMILES	Activity
COC(=O)C1(OC(C)=O)O[C@@H]([C@H](OC(C)=O)[C@@H](COC(C)=O)OC(C)=O)[C@H](NC(=O)C(F)(F)F)[C@@H](OC(C)=O)[C@H]1F (stereo partly drawn)	Non-Toxic

Tested on: B16-F10
Test: Effect on total cell surface glycosylation in mouse B16F10 cells assessed as inhibition of biotinylated SJA-lectin binding at 102.4 uM after 3 days by flow cytometry
Assay type: cell-based
Conditions: b16-f10, 72 h
Outline: as §1

SMILES	Activity
COC(=O)C1(OC(C)=O)O[C@@H]([C@H](OC(C)=O)[C@@H](COC(C)=O)OC(C)=O)[C@H](NC(=O)C(F)(F)F)[C@@H](OC(C)=O)[C@H]1F (stereo partly drawn)	Non-Toxic

Tested on: B16-F10
Test: Effect on total cell surface glycosylation in mouse B16F10 cells assessed as inhibition of biotinylated AAL-lectin binding at 102.4 uM after 3 days by flow cytometry
Assay type: cell-based
Conditions: b16-f10, 72 h
Outline: as §1

SMILES	Activity
COC(=O)C1(OC(C)=O)O[C@@H]([C@H](OC(C)=O)[C@@H](COC(C)=O)OC(C)=O)[C@H](NC(=O)C(F)(F)F)[C@@H](OC(C)=O)[C@H]1F (stereo partly drawn)	Non-Toxic

Tested on: B16-F10
Test: Effect on total cell surface glycosylation in mouse B16F10 cells assessed as inhibition of biotinylated LCA-lectin binding at 102.4 uM after 3 days by flow cytometry
Assay type: cell-based
Conditions: b16-f10, 72 h
Outline: as §1

SMILES	Activity
COC(=O)C1(OC(C)=O)O[C@@H]([C@H](OC(C)=O)[C@@H](COC(C)=O)OC(C)=O)[C@H](NC(=O)C(F)(F)F)[C@@H](OC(C)=O)[C@H]1F (stereo partly drawn)	Non-Toxic

Tested on: B16-F10
Test: Effect on total cell surface glycosylation in mouse B16F10 cells assessed as inhibition of biotinylated GSL1-lectin binding at 102.4 uM after 3 days by flow cytometry
Assay type: cell-based
Conditions: b16-f10, 72 h
Outline: as §1

SMILES	Activity
COC(=O)C1(OC(C)=O)O[C@@H]([C@H](OC(C)=O)[C@@H](COC(C)=O)OC(C)=O)[C@H](NC(=O)C(F)(F)F)[C@@H](OC(C)=O)[C@H]1F (stereo partly drawn)	Non-Toxic

Tested on: B16-F10
Test: Inhibition of sialyltransferase in mouse B16-F10 cells assessed as recovery time for sialylation at 25.6 uM pretreated for 3 days followed by washing and re-seeding and measured after 6 days by biotinylated MAL2 lectin-based flow cytometry
Assay type: cell-based
Conditions: not given
Outline: (§2)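 B16-F10 cells were pretreated 3 days with 25.6 or 51.2 µM compound or DMSO, washed, reseeded, and sampled daily for 6 days. They were stained with biotinylated MALII (5 µg/ml, 45-60 min, 4 °C) plus streptavidin-PE. Flow cytometry MFI was normalized to control as % lectin binding.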

SMILES	sialylation recovery time
COC(=O)C1(OC(C)=O)O[C@@H]([C@H](OC(C)=O)[C@@H](COC(C)=O)OC(C)=O)[C@H](NC(=O)C(F)(F)F)[C@@H](OC(C)=O)[C@H]1F (stereo partly drawn)	Active

Tested on: not listed separately
Test: Inhibition of sialyltransferase in mouse B16F10 cells assessed as decrease in lectin binding after 3 days by biotinylated MAL2 lectin and streptavidin-PE based flow cytometry
Assay type: cell-based
Conditions: not given
Outline: (§3)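 Each cell line was incubated 3 days with increasing compound concentrations or equivalent DMSO. Cells were stained with biotinylated MALII (5 µg/ml) in carbo-free blocking buffer with 1 mM CaCl/MgCl for 45-60 min at 4 °C, washed in PBS/1% BSA/0.02% azide, then stained with streptavidin-PE for 20 min at 4 °C. For flow cytometry, MFI was normalized to control as % lectin binding.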

SMILES	EC50 [µM]
CCCCOC(=O)N[C@H]1[C@H]([C@H](OC(C)=O)[C@@H](COC(C)=O)OC(C)=O)OC(OC(C)=O)(C(=O)OC)[C@H](F)[C@@H]1OC(C)=O (stereo partly drawn)	7.45
COC(=O)C1(OC(C)=O)O[C@@H]([C@H](OC(C)=O)[C@@H](COC(C)=O)OC(C)=O)[C@H](NC(=O)OCc2ccccc2)[C@@H](OC(C)=O)[C@H]1F (stereo partly drawn)	14.5
COC(=O)C1(OC(C)=O)O[C@@H]([C@H](OC(C)=O)[C@@H](COC(C)=O)OC(C)=O)[C@H](NC(=O)CCl)[C@@H](OC(C)=O)[C@H]1F (stereo partly drawn)	18
COC(=O)C1(OC(C)=O)O[C@@H]([C@H](OC(C)=O)[C@@H](COC(C)=O)OC(C)=O)[C@H](NC(=O)OCCF)[C@@H](OC(C)=O)[C@H]1F (stereo partly drawn)	1.25

More lines, in order of falling EC50, values ahead:

EC50 [µM]	SMILES
25.5	COCCOC(=O)N[C@H]1[C@H]([C@H](OC(C)=O)[C@@H](COC(C)=O)OC(C)=O)OC(OC(C)=O)(C(=O)OC)[C@H](F)[C@@H]1OC(C)=O (stereo partly drawn)
14.3	COC(=O)C1(OC(C)=O)O[C@@H]([C@H](OC(C)=O)[C@@H](COC(C)=O)OC(C)=O)[C@H](NC(=O)C(F)(F)F)[C@@H](OC(C)=O)[C@H]1F (stereo partly drawn)
3.83	COC(=O)C1(OC(C)=O)O[C@@H]([C@H](OC(C)=O)[C@@H](COC(C)=O)OC(C)=O)[C@H](NC(=O)OCC(Cl)(Cl)Cl)[C@@H](OC(C)=O)[C@H]1F (stereo partly drawn)

Tested on: not listed separately
Test: Inhibition of sialyltransferase in mouse EL4 cells assessed as decrease in lectin binding after 3 days by biotinylated MAL2 lectin and streptavidin-PE based flow cytometry
Assay type: cell-based
Conditions: not given
Outline: as §3

EC50 [µM]	SMILES
≥ 50	COCCOC(=O)N[C@H]1[C@H]([C@H](OC(C)=O)[C@@H](COC(C)=O)OC(C)=O)OC(OC(C)=O)(C(=O)OC)[C@H](F)[C@@H]1OC(C)=O (stereo partly drawn)
> 102	COC(=O)C1(OC(C)=O)O[C@@H]([C@H](OC(C)=O)[C@@H](COC(C)=O)OC(C)=O)[C@H](NC(=O)C(F)(F)F)[C@@H](OC(C)=O)[C@H]1F (stereo partly drawn)

Tested on: B16-F10
Test: Effect on total cell surface glycosylation in mouse B16F10 cells assessed as inhibition of biotinylated PSA-lectin binding at 102.4 uM after 3 days by flow cytometry
Assay type: cell-based
Conditions: b16-f10, 72 h
Outline: as §1

SMILES	Activity
COC(=O)C1(OC(C)=O)O[C@@H]([C@H](OC(C)=O)[C@@H](COC(C)=O)OC(C)=O)[C@H](NC(=O)C(F)(F)F)[C@@H](OC(C)=O)[C@H]1F (stereo partly drawn)	Non-Toxic

Tested on: not listed separately
Test: Inhibition of sialyltransferase in HEK293 cells assessed as decrease in lectin binding after 3 days by biotinylated MAL2 lectin and streptavidin-PE based flow cytometry
Assay type: cell-based, Homo sapiens
Conditions: not given
Outline: as §3

EC50 [µM]	SMILES
42.8	COC(=O)C1(OC(C)=O)O[C@@H]([C@H](OC(C)=O)[C@@H](COC(C)=O)OC(C)=O)[C@H](NC(=O)C(F)(F)F)[C@@H](OC(C)=O)[C@H]1F (stereo partly drawn)

Tested on: B16-F10
Test: Relative inhibitory potency, ratio of SiaFAc to compound EC50 for inhibition of sialyltransferase in mouse B16-F10 cells
Assay type: cell-based
Conditions: not given

SMILES	Ratio EC50
COC(=O)C1(OC(C)=O)O[C@@H]([C@H](OC(C)=O)[C@@H](COC(C)=O)OC(C)=O)[C@H](NC(=O)OCC(Cl)(Cl)Cl)[C@@H](OC(C)=O)[C@H]1F (stereo partly drawn)	7
CCCCOC(=O)N[C@H]1[C@H]([C@H](OC(C)=O)[C@@H](COC(C)=O)OC(C)=O)OC(OC(C)=O)(C(=O)OC)[C@H](F)[C@@H]1OC(C)=O (stereo partly drawn)	4
COC(=O)C1(OC(C)=O)O[C@@H]([C@H](OC(C)=O)[C@@H](COC(C)=O)OC(C)=O)[C@H](NC(=O)OCc2ccccc2)[C@@H](OC(C)=O)[C@H]1F (stereo partly drawn)	2
COC(=O)C1(OC(C)=O)O[C@@H]([C@H](OC(C)=O)[C@@H](COC(C)=O)OC(C)=O)[C@H](NC(=O)CCl)[C@@H](OC(C)=O)[C@H]1F (stereo partly drawn)	1
COCCOC(=O)N[C@H]1[C@H]([C@H](OC(C)=O)[C@@H](COC(C)=O)OC(C)=O)OC(OC(C)=O)(C(=O)OC)[C@H](F)[C@@H]1OC(C)=O (stereo partly drawn)	1
COC(=O)C1(OC(C)=O)O[C@@H]([C@H](OC(C)=O)[C@@H](COC(C)=O)OC(C)=O)[C@H](NC(=O)OCCF)[C@@H](OC(C)=O)[C@H]1F (stereo partly drawn)	21
COC(=O)C1(OC(C)=O)O[C@@H]([C@H](OC(C)=O)[C@@H](COC(C)=O)OC(C)=O)[C@H](NC(=O)C(F)(F)F)[C@@H](OC(C)=O)[C@H]1F (stereo partly drawn)	2

Tested on: B16-F10
Test: Inhibition of sialyltransferase in mouse B16-F10 cells assessed as recovery time for sialylation at 51.2 uM pretreated for 3 days followed by washing and re-seeding and measured after 6 days by biotinylated MAL2 lectin-based flow cytometry
Assay type: cell-based
Conditions: not given
Outline: as §2

SMILES	TIME [h]
COC(=O)C1(OC(C)=O)O[C@@H]([C@H](OC(C)=O)[C@@H](COC(C)=O)OC(C)=O)[C@H](NC(=O)CCl)[C@@H](OC(C)=O)[C@H]1F (stereo partly drawn)	48 to 72
COC(=O)C1(OC(C)=O)O[C@@H]([C@H](OC(C)=O)[C@@H](COC(C)=O)OC(C)=O)[C@H](NC(=O)C(F)(F)F)[C@@H](OC(C)=O)[C@H]1F (stereo partly drawn)	48 to 72

Tested on: not listed separately
Test: Inhibition of sialyltransferase in human THP1 cells assessed as decrease in lectin binding after 3 days by biotinylated MAL2 lectin and streptavidin-PE based flow cytometry
Assay type: cell-based
Conditions: not given
Outline: as §3

EC50 [µM]	SMILES
3.3	COC(=O)C1(OC(C)=O)O[C@@H]([C@H](OC(C)=O)[C@@H](COC(C)=O)OC(C)=O)[C@H](NC(=O)C(F)(F)F)[C@@H](OC(C)=O)[C@H]1F (stereo partly drawn)

Tested on: B16-F10
Test: Effect on total cell surface glycosylation in mouse B16F10 cells assessed as inhibition of biotinylated WGA-lectin binding at 102.4 uM after 3 days by flow cytometry
Assay type: cell-based
Conditions: b16-f10, 72 h
Outline: as §1

SMILES	Activity
COC(=O)C1(OC(C)=O)O[C@@H]([C@H](OC(C)=O)[C@@H](COC(C)=O)OC(C)=O)[C@H](NC(=O)C(F)(F)F)[C@@H](OC(C)=O)[C@H]1F (stereo partly drawn)	Non-Toxic

Tested on: B16-F10
Test: Cytotoxicity against mouse B16F10 cells assessed as reduction in metabolic activity at 204.8 uM after 3 days by MTT assay
Assay type: ADME, cell-based
Conditions: b16-f10, 72 h

SMILES	Activity
COC(=O)C1(OC(C)=O)O[C@@H]([C@H](OC(C)=O)[C@@H](COC(C)=O)OC(C)=O)[C@H](NC(=O)C(F)(F)F)[C@@H](OC(C)=O)[C@H]1F (stereo partly drawn)	Non-Toxic

Tested on: not listed separately
Test: Inhibition of sialyltransferase in mouse 9464D cells assessed as decrease in lectin binding after 3 days by biotinylated MAL2 lectin and streptavidin-PE based flow cytometry
Assay type: cell-based
Conditions: not given
Outline: as §3

EC50 [µM]	SMILES
46.5	COC(=O)C1(OC(C)=O)O[C@@H]([C@H](OC(C)=O)[C@@H](COC(C)=O)OC(C)=O)[C@H](NC(=O)C(F)(F)F)[C@@H](OC(C)=O)[C@H]1F (stereo partly drawn)

Tested on: not listed separately
Test: Inhibition of sialyltransferase in human HeLa cells assessed as decrease in lectin binding after 3 days by biotinylated MAL2 lectin and streptavidin-PE based flow cytometry
Assay type: cell-based
Conditions: not given
Outline: as §3

EC50 [µM]	SMILES
25.5	COC(=O)C1(OC(C)=O)O[C@@H]([C@H](OC(C)=O)[C@@H](COC(C)=O)OC(C)=O)[C@H](NC(=O)C(F)(F)F)[C@@H](OC(C)=O)[C@H]1F (stereo partly drawn)

Tested on: B16-F10
Test: Effect on total cell surface glycosylation in mouse B16F10 cells assessed as inhibition of biotinylated PNA lectin binding at 102.4 uM after 3 days by flow cytometry
Assay type: cell-based
Conditions: b16-f10, 72 h
Outline: as §1

SMILES	Activity
COC(=O)C1(OC(C)=O)O[C@@H]([C@H](OC(C)=O)[C@@H](COC(C)=O)OC(C)=O)[C@H](NC(=O)C(F)(F)F)[C@@H](OC(C)=O)[C@H]1F (stereo partly drawn)	Non-Toxic

Tested on: B16-F10
Test: Cytotoxicity against mouse B16F10 cells assessed as reduction in metabolic activity at <51.2 uM after 3 days by MTT assay
Assay type: ADME, cell-based
Conditions: b16-f10, 72 h

SMILES	Activity
COC(=O)C1(OC(C)=O)O[C@@H]([C@H](OC(C)=O)[C@@H](COC(C)=O)OC(C)=O)[C@H](NC(=O)C(F)(F)F)[C@@H](OC(C)=O)[C@H]1F (stereo partly drawn)	Non-Toxic
